{"source": "ChEMBL document CHEMBL4387704", "about": "“Design, synthesis and biological evaluation of novel isoindolinone derivatives as potent histone deacetylase inhibitors” (Eur J Med Chem, 2019)", "key": {"[1]": {"target": "Histone deacetylase 5 (Homo sapiens) (UniProt Q9UQL6)", "sequence (Q9UQL6 whole entry, canonical isoform)": "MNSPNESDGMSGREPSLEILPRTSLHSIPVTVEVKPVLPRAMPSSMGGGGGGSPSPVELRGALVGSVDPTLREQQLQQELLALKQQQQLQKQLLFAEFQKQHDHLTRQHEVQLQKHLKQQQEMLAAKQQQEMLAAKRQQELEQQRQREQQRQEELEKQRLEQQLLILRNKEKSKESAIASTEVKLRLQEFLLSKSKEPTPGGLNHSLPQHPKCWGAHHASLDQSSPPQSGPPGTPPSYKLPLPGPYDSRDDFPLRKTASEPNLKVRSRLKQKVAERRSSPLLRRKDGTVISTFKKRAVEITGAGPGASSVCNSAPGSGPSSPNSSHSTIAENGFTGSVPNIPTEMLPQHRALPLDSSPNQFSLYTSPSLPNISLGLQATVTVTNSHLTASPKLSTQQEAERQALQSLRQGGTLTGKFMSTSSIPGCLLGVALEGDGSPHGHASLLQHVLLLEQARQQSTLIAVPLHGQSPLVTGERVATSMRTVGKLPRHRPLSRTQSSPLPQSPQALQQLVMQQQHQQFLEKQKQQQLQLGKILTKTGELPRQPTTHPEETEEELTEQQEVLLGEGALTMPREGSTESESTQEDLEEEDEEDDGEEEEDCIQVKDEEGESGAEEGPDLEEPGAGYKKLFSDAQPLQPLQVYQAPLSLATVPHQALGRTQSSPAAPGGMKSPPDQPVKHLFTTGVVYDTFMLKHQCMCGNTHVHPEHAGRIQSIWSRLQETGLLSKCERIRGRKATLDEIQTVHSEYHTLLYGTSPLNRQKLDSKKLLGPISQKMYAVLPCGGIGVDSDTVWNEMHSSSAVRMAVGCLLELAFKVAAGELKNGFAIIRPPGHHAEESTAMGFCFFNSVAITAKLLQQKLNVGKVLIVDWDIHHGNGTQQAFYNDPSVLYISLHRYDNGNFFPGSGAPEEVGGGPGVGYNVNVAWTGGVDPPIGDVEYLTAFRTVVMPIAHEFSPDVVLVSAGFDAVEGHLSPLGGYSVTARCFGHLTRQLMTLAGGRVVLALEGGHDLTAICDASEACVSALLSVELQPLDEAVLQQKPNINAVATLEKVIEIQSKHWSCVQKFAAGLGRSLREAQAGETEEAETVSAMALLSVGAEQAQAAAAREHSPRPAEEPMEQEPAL", "assay": "Inhibition of HDAC5 (unknown origin) using Fluor de Lys substrate by fluorescence assay relative to control", "in_short": "(§1)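 Recombinant HDAC isoform assays run by a contract lab. Compounds in DMSO, 10-dose IC50 mode, 3-fold serial dilution from 50 μM. Duplicate runs; IC50 from curve fitting.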"}, "[2]": {"system": "NCI-H322M", "assay": "Growth inhibition of human NCI-H322M assessed as cell growth inhibition at 10 uM incubated for 48 hrs by sulforhodamine B assay", "assay_type": "functional", "conditions": "read-out: GI"}, "[3]": {"system": "HT-29", "assay": "Growth inhibition of human HT-29 cells assessed as cell growth inhibition at 10 uM incubated for 48 hrs by sulforhodamine B assay", "assay_type": "functional", "conditions": "HT-29, 48 h, read-out: GI"}, "[4]": {"system": "SF-539", "assay": "Growth inhibition of human SF539 cells assessed as cell growth inhibition at 10 uM incubated for 48 hrs by sulforhodamine B assay", "assay_type": "functional", "conditions": "SF-539, 48 h, read-out: GI"}, "[5]": {"system": "HCT-116", "assay": "Growth inhibition of human HCT116 cells assessed as cell growth inhibition at 10 uM incubated for 48 hrs by sulforhodamine B assay", "assay_type": "functional", "conditions": "HCT-116, 48 h, read-out: GI"}, "[6]": {"target": "Polyamine deacetylase HDAC10 (Homo sapiens, UniProt Q969S8)", "sequence (Q969S8 whole entry)": "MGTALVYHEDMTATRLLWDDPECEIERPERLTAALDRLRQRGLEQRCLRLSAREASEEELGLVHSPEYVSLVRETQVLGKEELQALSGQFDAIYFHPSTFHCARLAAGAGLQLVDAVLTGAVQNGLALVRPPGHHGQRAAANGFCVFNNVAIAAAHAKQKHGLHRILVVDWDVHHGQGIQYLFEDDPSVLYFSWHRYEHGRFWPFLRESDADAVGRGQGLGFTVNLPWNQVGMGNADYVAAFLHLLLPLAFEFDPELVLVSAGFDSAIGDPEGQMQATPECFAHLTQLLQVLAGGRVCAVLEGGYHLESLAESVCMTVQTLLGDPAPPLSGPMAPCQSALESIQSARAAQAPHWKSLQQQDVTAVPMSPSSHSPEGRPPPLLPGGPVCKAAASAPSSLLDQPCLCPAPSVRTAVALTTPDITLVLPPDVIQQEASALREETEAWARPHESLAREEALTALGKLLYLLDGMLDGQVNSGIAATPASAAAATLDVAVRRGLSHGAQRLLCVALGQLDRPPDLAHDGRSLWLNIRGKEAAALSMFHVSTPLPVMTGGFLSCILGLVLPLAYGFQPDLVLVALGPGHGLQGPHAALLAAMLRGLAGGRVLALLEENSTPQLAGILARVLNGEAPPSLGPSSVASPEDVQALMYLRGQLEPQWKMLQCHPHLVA", "assay": "Inhibition of HDAC10 (unknown origin) using Fluor de Lys substrate by fluorescence assay relative to control", "in_short": "as §1"}, "[7]": {"system": "K562", "assay": "Antiproliferative activity against human K562 assessed as reduction in cell viability measured after 72 hrs using alamar blue based fluorescence method", "assay_type": "functional", "conditions": "K562, 72 h", "in_short": "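Leukemia lines grown in IMDM with penicillin/streptomycin, HL-60 with 20% FBS and K562 with 10% FBS, at 37 °C, 5% CO2. Cells in 96-well plates exposed to drug for 72 h. Alamar blue (1 mM solution) added for 5–6 h, fluorescence read at 530/590 nm.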"}, "[8]": {"system": "K562", "assay": "Growth inhibition of human K562 cells assessed as cell growth inhibition at 10 uM incubated for 48 hrs by sulforhodamine B assay", "assay_type": "functional", "conditions": "K562, 48 h, read-out: GI"}, "[9]": {"system": "SK-MEL-2", "assay": "Growth inhibition of human SK-MEL-2 cells assessed as cell growth inhibition at 10 uM incubated for 48 hrs by sulforhodamine B assay", "assay_type": "functional", "conditions": "SK-MEL-2, 48 h, read-out: GI"}, "[10]": {"system": "SNB-19", "assay": "Growth inhibition of human SNB19 cells assessed as cell growth inhibition at 10 uM incubated for 48 hrs by sulforhodamine B assay", "assay_type": "functional", "conditions": "SNB-19, 48 h, read-out: GI"}, "[11]": {"target": "Histone deacetylase 11 (Homo sapiens, UniProt Q96DB2)", "sequence (Q96DB2 whole entry)": "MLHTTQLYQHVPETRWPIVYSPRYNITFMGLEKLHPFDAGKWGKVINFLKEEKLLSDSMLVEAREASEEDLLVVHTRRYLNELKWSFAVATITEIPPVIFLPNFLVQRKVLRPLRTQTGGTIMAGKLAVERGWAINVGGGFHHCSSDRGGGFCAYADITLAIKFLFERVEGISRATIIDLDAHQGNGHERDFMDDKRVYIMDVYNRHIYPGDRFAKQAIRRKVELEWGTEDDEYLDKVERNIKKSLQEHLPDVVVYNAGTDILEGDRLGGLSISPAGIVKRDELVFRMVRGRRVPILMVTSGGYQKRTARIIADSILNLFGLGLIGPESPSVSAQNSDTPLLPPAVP", "assay": "Inhibition of HDAC11 (unknown origin) using Fluor de Lys substrate by fluorescence assay relative to control", "in_short": "as §1"}, "[12]": {"system": "SW-620", "assay": "Growth inhibition of human SW620 cells assessed as cell growth inhibition at 10 uM incubated for 48 hrs by sulforhodamine B assay", "assay_type": "functional", "conditions": "SW-620, 48 h, read-out: GI"}, "[13]": {"assay": "Metabolic stability in human liver microsomes assessed as internal clearance at 1 uM preincubated for 10 mins followed by NADPH addition measured upto 60 mins by LC-MS/MS analysis", "assay_type": "ADME, Microsome", "conditions": "read-out: CLH", "in_short": "(§2)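 Liver microsomes from male SD rat, dog or human at 0.5 mg/mL in 100 mM potassium phosphate pH 7.4 with 1 μM compound. Prewarmed 37 °C 10 min, started with 1 mM NADPH. Stopped at 0, 5, 10, 20, 40, 60 min with cold methanol containing glibenclamide internal standard; supernatant by LC–MS/MS; T1/2 and CLint derived.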"}, "[14]": {"assay": "Terminal half life in Sprague-Dawley rat at 1 mg/kg, iv by LC-MS/MS analysis", "assay_type": "ADME, organism-based", "conditions": "in vivo, read-out: beta t1/2 (converted)", "in_short": "(§3)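 Male SD rats (199-214 g), three per route, single dose 1 mg/kg iv or 10 mg/kg po. Jugular blood (~200 μL) into heparinized tubes at set times; plasma by centrifugation, protein precipitation with acetonitrile containing verapamil and glibenclamide; drug measured by LC-MS/MS.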"}, "[15]": {"system": "MOLT-4", "assay": "Growth inhibition of human MOLT4 cells assessed as cell growth inhibition at 10 uM incubated for 48 hrs by sulforhodamine B assay", "assay_type": "functional", "conditions": "MOLT-4, 48 h, read-out: GI"}, "[16]": {"system": "RPMI-8226", "assay": "Growth inhibition of human RPMI8226 cells assessed as cell growth inhibition at 10 uM incubated for 48 hrs by sulforhodamine B assay", "assay_type": "functional", "conditions": "RPMI-8226, 48 h, read-out: GI"}, "[17]": {"system": "RXF 393", "assay": "Growth inhibition of human RXF393 cells assessed as cell growth inhibition at 10 uM incubated for 48 hrs by sulforhodamine B assay", "assay_type": "functional", "conditions": "RXF 393, 48 h, read-out: GI"}, "[18]": {"assay": "Oral bioavailability in Sprague-Dawley rat at 10 mg/kg by LC-MS/MS analysis", "assay_type": "ADME, organism-based", "conditions": "in vivo", "in_short": "as §3"}, "[19]": {"system": "BT-549", "assay": "Growth inhibition of human BT549 cells assessed as cell growth inhibition at 10 uM incubated for 48 hrs by sulforhodamine B assay", "assay_type": "functional", "conditions": "BT-549, 48 h, read-out: GI"}, "[20]": {"assay": "Metabolic stability in dog liver microsomes assessed as internal clearance at 1 uM preincubated for 10 mins followed by NADPH addition measured upto 60 mins by LC-MS/MS analysis", "assay_type": "ADME, Canis lupus familiaris, Microsome", "conditions": "read-out: CLH", "in_short": "as §2"}, "[21]": {"target": "Histone deacetylase 3 (Homo sapiens, UniProt O15379)", "sequence (O15379 whole entry)": "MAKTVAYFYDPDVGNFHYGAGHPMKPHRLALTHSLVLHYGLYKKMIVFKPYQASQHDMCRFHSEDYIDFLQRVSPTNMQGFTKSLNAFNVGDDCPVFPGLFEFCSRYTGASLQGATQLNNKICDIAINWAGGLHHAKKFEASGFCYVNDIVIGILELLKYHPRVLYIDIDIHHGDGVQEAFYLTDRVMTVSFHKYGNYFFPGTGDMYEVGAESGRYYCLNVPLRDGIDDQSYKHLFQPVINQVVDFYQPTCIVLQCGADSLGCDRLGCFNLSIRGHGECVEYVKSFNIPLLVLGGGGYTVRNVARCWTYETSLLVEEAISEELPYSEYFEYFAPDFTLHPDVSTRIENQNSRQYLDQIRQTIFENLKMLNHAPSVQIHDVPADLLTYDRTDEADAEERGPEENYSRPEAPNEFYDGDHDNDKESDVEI", "assay": "Inhibition of HDAC3 (unknown origin) using Fluor de Lys substrate by fluorescence assay relative to control", "in_short": "as §1"}, "[22]": {"system": "NCI-H522", "assay": "Growth inhibition of human NCI-H522 cells assessed as cell growth inhibition at 10 uM incubated for 48 hrs by sulforhodamine B assay", "assay_type": "functional", "conditions": "NCI-H522, 48 h, read-out: GI"}, "[23]": {"system": "U-251", "assay": "Growth inhibition of human U251 cells assessed as cell growth inhibition at 10 uM incubated for 48 hrs by sulforhodamine B assay", "assay_type": "functional", "conditions": "U-251, 48 h, read-out: GI"}, "[24]": {"system": "SN12C", "assay": "Growth inhibition of human SN12C cells assessed as cell growth inhibition at 10 uM incubated for 48 hrs by sulforhodamine B assay", "assay_type": "functional", "conditions": "read-out: GI"}, "[25]": {"system": "SF-268", "assay": "Growth inhibition of human SF268 cells assessed as cell growth inhibition at 10 uM incubated for 48 hrs by sulforhodamine B assay", "assay_type": "functional", "conditions": "SF-268, 48 h, read-out: GI"}, "[26]": {"system": "ACHN", "assay": "Growth inhibition of human ACHN cells assessed as cell growth inhibition at 10 uM incubated for 48 hrs by sulforhodamine B assay", "assay_type": "functional", "conditions": "read-out: GI"}, "[27]": {"system": "Hs-578T", "assay": "Growth inhibition of human Hs 578T cells assessed as cell growth inhibition at 10 uM incubated for 48 hrs by sulforhodamine B assay", "assay_type": "functional", "conditions": "read-out: GI"}, "[28]": {"system": "A498", "assay": "Growth inhibition of human A498 cells assessed as cell growth inhibition at 10 uM incubated for 48 hrs by sulforhodamine B assay", "assay_type": "functional", "conditions": "A498, 48 h, read-out: GI"}, "[29]": {"assay": "Volume of distribution at steady state in Sprague-Dawley rat at 1 mg/kg, iv by LC-MS/MS analysis", "assay_type": "ADME, organism-based", "conditions": "in vivo, read-out: Vdss", "in_short": "as §3"}, "[30]": {"system": "MCF7", "assay": "Potency index, ratio of IC50 of chidamide to IC50 of test compound against human MCF7 cells", "assay_type": "functional"}, "[31]": {"system": "MDA-MB-468", "assay": "Growth inhibition of human MDA-MB-468 cells assessed as cell growth inhibition at 10 uM incubated for 48 hrs by sulforhodamine B assay", "assay_type": "functional", "conditions": "MDA-MB-468, 48 h, read-out: GI"}}, "note": "Activity calls are given as the source filed them. The rule behind the calls is not given here."}
{"compound": "Nc1cc(F)ccc1NC(=O)c1ccc(CNC(=O)/C=C2\\NC(=O)c3ccccc32)cc1", "values": [{"measurement": "inhibition", "setting": "[1]", "result": "inactive"}, {"measurement": "inhibition of growth at 10 µM", "setting": "[2]", "result": 14.2, "unit": "%"}, {"measurement": "inhibition of growth at 10 µM", "setting": "[3]", "result": 40.4, "unit": "%"}, {"measurement": "inhibition of growth at 10 µM", "setting": "[4]", "result": 44.8, "unit": "%"}, {"measurement": "inhibition of growth at 10 µM", "setting": "[5]", "result": 73.3, "unit": "%"}, {"measurement": "IC50", "setting": "[6]", "result": 950, "unit": "nM"}, {"measurement": "IC50", "setting": "[7]", "result": 193, "unit": "nM"}, {"measurement": "inhibition of growth at 10 µM", "setting": "[8]", "result": 61.6, "unit": "%"}, {"measurement": "inhibition of growth at 10 µM", "setting": "[9]", "result": 52, "unit": "%"}, {"measurement": "inhibition of growth at 10 µM", "setting": "[10]", "result": 13.6, "unit": "%"}, {"measurement": "IC50", "setting": "[11]", "result": 632, "unit": "nM"}, {"measurement": "inhibition of growth at 10 µM", "setting": "[12]", "result": 40.1, "unit": "%"}, {"measurement": "microsomal CLint at 1 µM", "setting": "[13]", "result": 4.8, "unit": "µL/min/mg"}, {"measurement": "half-life", "setting": "[14]", "result": 23.4, "unit": "min"}, {"measurement": "inhibition of growth at 10 µM", "setting": "[15]", "result": 63, "unit": "%"}, {"measurement": "inhibition of growth at 10 µM", "setting": "[16]", "result": 59.8, "unit": "%"}, {"measurement": "inhibition of growth at 10 µM", "setting": "[17]", "result": 17.5, "unit": "%"}, {"measurement": "bioavailability", "setting": "[18]", "result": 16, "unit": "%"}, {"measurement": "inhibition of growth at 10 µM", "setting": "[19]", "result": 6.06, "unit": "%"}, {"measurement": "microsomal CLint at 1 µM", "setting": "[20]", "result": 6.92, "unit": "µL/min/mg"}, {"measurement": "IC50", "setting": "[21]", "result": 112, "unit": "nM"}, {"measurement": "inhibition of growth at 10 µM", "setting": "[22]", "result": 70.7, "unit": "%"}, {"measurement": "inhibition of growth at 10 µM", "setting": "[23]", "result": 35.9, "unit": "%"}, {"measurement": "inhibition of growth at 10 µM", "setting": "[24]", "result": 30.8, "unit": "%"}, {"measurement": "inhibition of growth at 10 µM", "setting": "[25]", "result": 36, "unit": "%"}, {"measurement": "inhibition of growth at 10 µM", "setting": "[26]", "result": 15, "unit": "%"}, {"measurement": "inhibition of growth at 10 µM", "setting": "[27]", "result": 29.3, "unit": "%"}, {"measurement": "inhibition of growth at 10 µM", "setting": "[28]", "result": 47.1, "unit": "%"}, {"measurement": "Vd", "setting": "[29]", "result": 0.493, "unit": "L/kg"}, {"measurement": "Ratio IC50", "setting": "[30]", "result": 2}, {"measurement": "inhibition of growth at 10 µM", "setting": "[31]", "result": 9.71, "unit": "%"}]}
